Measured values: ChEMBL document CHEMBL1155278, “3,4-Diaryl-isoxazoles and -imidazoles as potent dual inhibitors of p38alpha mitogen activated protein kinase and casein kinase 1delta” (J Med Chem, 2009)

How the values were obtained:
[1] = biological target: Serine/threonine-protein kinase pim-3 (Homo sapiens) (UniProt Q86V86); test: Inhibition of PIM3 assessed as residual activity at 0.1 uM by Cherenkov counting relative to control in presence of 20 uM ATP
How it was run: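 Single-concentration selectivity screen at 0.1 μM against a panel of 76 protein kinases. Each kinase was run at an ATP level approximating its Km for ATP. Output is mean residual activity as % of the control assay without compound, n = 3 ± SD.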

[2] = biological target: Tyrosine-protein kinase Yes (Homo sapiens) (UniProt P07947); test: Inhibition of YES1 assessed as residual activity at 10 uM by Cherenkov counting relative to control in presence of 20 uM ATP
How it was run: (§1)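 Single-concentration profiling at 10 μM in a 78-kinase panel. Kinase activity is expressed as a percentage of control assays run without compound.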

[3] = biological target: T1, Protein kinase C zeta type (Homo sapiens) (UniProt Q05513); test: Inhibition of PKCzeta assessed as residual activity at 10 uM by Cherenkov counting relative to control in presence of 5 uM ATP; how it was run: as §1
T1 sequence (whole entry): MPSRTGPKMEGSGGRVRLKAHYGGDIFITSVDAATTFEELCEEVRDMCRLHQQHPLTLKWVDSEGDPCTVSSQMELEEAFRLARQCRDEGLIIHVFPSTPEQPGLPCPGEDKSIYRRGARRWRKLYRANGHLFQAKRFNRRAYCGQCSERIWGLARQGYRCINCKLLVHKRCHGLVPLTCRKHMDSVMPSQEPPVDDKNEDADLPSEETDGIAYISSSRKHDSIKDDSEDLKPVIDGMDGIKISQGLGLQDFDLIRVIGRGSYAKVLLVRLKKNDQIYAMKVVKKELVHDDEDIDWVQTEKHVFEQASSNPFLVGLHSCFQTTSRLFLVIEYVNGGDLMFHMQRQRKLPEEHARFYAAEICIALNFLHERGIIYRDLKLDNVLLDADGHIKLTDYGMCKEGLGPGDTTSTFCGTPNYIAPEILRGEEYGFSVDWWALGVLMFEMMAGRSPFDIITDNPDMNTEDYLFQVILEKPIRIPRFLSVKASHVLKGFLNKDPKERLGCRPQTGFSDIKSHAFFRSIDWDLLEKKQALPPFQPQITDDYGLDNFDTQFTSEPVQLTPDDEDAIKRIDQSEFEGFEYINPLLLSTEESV

[4] = biological target: T2, Serine/threonine-protein kinase 3 (Homo sapiens) (UniProt Q13188); test: Inhibition of MST2 assessed as residual activity at 10 uM by Cherenkov counting relative to control in presence of 20 uM ATP
T2 sequence (whole entry): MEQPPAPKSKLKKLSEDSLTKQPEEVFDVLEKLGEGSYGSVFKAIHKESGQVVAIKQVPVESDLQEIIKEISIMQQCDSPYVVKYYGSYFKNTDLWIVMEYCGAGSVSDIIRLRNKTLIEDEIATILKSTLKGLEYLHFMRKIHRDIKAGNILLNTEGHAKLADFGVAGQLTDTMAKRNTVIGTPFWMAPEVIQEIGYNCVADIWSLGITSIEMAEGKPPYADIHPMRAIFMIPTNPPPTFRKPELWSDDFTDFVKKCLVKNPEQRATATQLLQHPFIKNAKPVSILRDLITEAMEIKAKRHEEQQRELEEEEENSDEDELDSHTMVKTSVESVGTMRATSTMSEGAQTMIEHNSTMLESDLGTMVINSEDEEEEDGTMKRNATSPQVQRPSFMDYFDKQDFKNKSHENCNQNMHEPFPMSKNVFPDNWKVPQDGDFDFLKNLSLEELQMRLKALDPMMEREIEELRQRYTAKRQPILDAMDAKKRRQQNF

[5] = biological target: T3, Inhibitor of nuclear factor kappa-B kinase subunit beta (Homo sapiens) (UniProt O14920); test: Inhibition of IKK-beta assessed as residual activity at 10 uM by Cherenkov counting relative to control in presence of 5 uM ATP
T3 sequence (whole entry): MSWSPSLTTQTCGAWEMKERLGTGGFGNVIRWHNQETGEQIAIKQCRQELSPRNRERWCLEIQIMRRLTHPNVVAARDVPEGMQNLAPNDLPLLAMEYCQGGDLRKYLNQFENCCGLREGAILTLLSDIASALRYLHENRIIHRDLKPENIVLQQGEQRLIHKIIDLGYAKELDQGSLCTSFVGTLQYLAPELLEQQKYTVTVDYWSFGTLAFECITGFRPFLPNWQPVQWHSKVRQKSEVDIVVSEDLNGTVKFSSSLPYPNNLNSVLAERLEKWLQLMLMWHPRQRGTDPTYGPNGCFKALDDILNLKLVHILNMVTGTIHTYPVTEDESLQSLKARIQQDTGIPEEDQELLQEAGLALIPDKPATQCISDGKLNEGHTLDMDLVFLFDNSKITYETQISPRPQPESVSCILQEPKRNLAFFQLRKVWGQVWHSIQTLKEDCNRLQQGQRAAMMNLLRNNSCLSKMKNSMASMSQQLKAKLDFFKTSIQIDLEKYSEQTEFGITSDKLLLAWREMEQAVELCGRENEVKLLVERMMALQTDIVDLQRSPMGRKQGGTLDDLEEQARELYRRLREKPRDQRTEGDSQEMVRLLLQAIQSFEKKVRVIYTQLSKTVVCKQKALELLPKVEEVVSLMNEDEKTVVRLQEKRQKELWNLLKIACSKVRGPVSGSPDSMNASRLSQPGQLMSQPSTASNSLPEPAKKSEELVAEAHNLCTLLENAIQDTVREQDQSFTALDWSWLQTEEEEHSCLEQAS
How it was run: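 Single-point profiling at 10 µM in a panel of 78 protein kinases. Kinase activity is expressed as a percentage relative to control assays without compound.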

Tyrosine-protein kinase Yes (Homo sapiens), sequence (P07947 2-543 limits assumed): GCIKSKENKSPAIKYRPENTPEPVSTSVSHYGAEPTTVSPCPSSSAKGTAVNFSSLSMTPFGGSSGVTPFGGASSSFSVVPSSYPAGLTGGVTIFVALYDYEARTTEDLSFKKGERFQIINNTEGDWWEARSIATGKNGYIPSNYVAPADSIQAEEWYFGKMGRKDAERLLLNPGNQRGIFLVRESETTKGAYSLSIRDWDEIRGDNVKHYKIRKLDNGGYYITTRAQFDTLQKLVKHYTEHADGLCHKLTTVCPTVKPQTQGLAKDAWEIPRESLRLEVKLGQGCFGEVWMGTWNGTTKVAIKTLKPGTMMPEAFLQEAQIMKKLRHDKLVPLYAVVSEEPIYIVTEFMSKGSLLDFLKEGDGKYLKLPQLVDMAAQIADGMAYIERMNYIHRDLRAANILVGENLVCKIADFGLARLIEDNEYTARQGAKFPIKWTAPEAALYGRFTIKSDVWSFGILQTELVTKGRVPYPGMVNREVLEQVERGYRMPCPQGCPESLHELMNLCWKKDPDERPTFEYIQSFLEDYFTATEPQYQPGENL

Q: With `COc1ccc(/C=C/C(=O)Nc2cc(-c3[nH]c(SC)nc3-c3ccc(F)cc3)ccn2)c(OC)c1` as the compound, how does the Activity [1] read?
A: Its Activity is 81%.

Q: Which Activity [1] does the source give for `COc1ccc(/C=C/C(=O)Nc2cc(-c3[nH]c([S+](C)[O-])nc3-c3ccc(F)cc3)ccn2)c(OC)c1` (stereo not given) here?
A: Its Activity is 90%.

Q: Which Activity [2] does the source give for `CC(C)c1onc(-c2ccc(F)cc2)c1-c1ccncc1` here?
A: Its Activity is 82%.

Q: What about the Activity [3] of the same compound?
A: Its Activity is 81%.

Q: What about the Activity [4] of the same compound?
A: The Activity was 95%.

Q: What about the Activity [5] of the same compound?
A: The Activity was 103%.

Q: For `CC(C)c1noc(-c2ccc(F)cc2)c1-c1ccncc1`, which Activity [2] is on record?
A: Its Activity is 101%.

Q: And the Activity [3]?
A: Its Activity is 91%.

Q: What about the Activity [4] of the same compound?
A: The Activity was 95%.

Q: And the Activity [5]?
A: The Activity was 103%.
